CHO parental Ca: ATP-evoked calcium signal inhibitors, parental CHO, primary screen, counter-screen for OX1R antagonist project, cell-based, fluorescence, Fluo-8 calcium dye; 330,000 tested, 0.63% active; AID 463079, 2010; parental CHO-K1, ATP-induced calcium, Fluo-8 fluorescence; inhibition, % at 5.6 µM;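 active = inhibition above that plate's mean sample inhibition plus 3 SD, cut at about 26% in these data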;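 also: 0% = ATP-challenged DMSO wells and 100% = DMSO wells without ATP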
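Material – parental CHO cells · Reagent – ATP stimulus · Compound – single nominal dose of 5.6 µM per compound · Detection – Fluo-8 fluorescence · Read-out basis – percent inhibition of calcium signal · Controls – ATP-challenged DMSO wells low, unchallenged DMSO wells high · Repeats – no replicates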
TAAR1 antag: human TAAR1 antagonists, primary screen, Fluo-8 calcium fluorescence, CHO RD-HGA16 cells. antagonist. 360,000 tested, 1.5% active. inhibition, % at 3 µM;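 active = inhibition above a per-plate cutoff, the mean inhibition of test compounds on that plate plus 3 SD, cut at about 49% in these data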;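 also: 0% = DMSO plus EC80 beta-PEA response and 100% = DMSO alone without agonist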
Target sequence (Q96RJ0 whole entry, looked up): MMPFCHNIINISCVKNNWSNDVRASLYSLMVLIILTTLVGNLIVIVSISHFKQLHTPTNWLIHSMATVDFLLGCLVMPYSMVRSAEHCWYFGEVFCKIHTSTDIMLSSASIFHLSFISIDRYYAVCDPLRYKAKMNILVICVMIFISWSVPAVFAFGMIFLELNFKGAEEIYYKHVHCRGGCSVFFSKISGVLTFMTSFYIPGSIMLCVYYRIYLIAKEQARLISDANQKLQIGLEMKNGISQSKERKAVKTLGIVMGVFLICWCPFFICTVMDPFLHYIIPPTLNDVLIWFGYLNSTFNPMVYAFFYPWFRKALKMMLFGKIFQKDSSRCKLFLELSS
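Assay system: CHO-derived RD-HGA16 cells stably expressing human TAAR1 plus Gα16. Timing: 140 s kinetic read after compound, 140 s after agonist. Technique: kinetic Fluo-8 calcium fluorescence measurement. Measure: % inhibition of agonist calcium response.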
OX1R antag-1: antagonists of human orexin 1 receptor (OX1R); 330,000 tested, 1.8% active; AID 485270, 2010; inhibition, % at 6.6 µM; OX1R-expressing cells, FRET antagonist read-out; in the data active = inhibition mostly above about 38%, no sharp cut-off; inactive = mostly below about 40%;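 also: 0% = agonist challenge alone and 100% = reference antagonist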
OX1R antag-2: OX1R (HCRTR1) antagonists, primary screen, fluorescence, CHO/OX1R cells, Fluo-8 calcium, orexin A | 330,000 tested, 0.43% active | Orexin/Hypocretin receptor type 1 (Homo sapiens), O43613 | AID 434989, 2010 | Fluo-8 calcium fluorescence | inhibition, % at 5 µM;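 active = inhibition above its plate's threshold, mean inhibition of all tested compounds on the plate plus 3 SD, cut at about 37% in these data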;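 also: 0% = orexin A challenge wells and 100% = SB-334867-A antagonist wells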
GalR3 antag: GalR3 antagonists in HEK293 cells, primary screen, cell-based, fluorescence readout; 360,000 tested, 0.44% active; inhibition, % at 3 µM; HEK293 GalR3-CNG cAMP membrane potential fluorescence; galR3 body fused to GalR1 C-terminus; Galanin receptor type 3 (Homo sapiens), O60755;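 active = inhibition above the screen-wide average plus 3 SD, cut at about 13% in these data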;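 also: forskolin and galanin both at EC90 stimulate the cells; cAMP rise reported by CNG channel membrane potential dye signal; 0% = forskolin plus galanin with DMSO and 100% = forskolin alone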
Target sequence (O60755 1-299 limits assumed): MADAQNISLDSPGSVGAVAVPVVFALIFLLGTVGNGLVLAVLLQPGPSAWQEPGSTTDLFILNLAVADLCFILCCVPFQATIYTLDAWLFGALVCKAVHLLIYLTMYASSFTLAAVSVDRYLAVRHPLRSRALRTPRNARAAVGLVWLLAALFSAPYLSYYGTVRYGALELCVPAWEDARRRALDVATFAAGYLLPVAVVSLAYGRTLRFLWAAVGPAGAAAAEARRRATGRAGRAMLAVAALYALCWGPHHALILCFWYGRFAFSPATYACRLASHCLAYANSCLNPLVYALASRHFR
TAAR1 ag: human TAAR1 agonists, primary screen, Fluo-8 calcium fluorescence, CHO RD-HGA16 cells; 360,000 tested, 0.99% active; AID 624467, 2012; vehicle wells 0%, saturating PEA agonist 100%; activation, % at 3 µM; Trace amine-associated receptor 1 (Homo sapiens), Q96RJ0;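 active = activation above the mean activation of all test compounds in the run plus 3 SD, cut at about 38% in these data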
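Assay system – CHO-derived RD-HGA16 cells with stable Gα16 and human TAAR1 · Compound dosing – one-point dosing at 3 µM (nominal) · Incubation – 17-24 h seeding, 75 min 37 °C dye, 30 min RT · Measured by – kinetic Fluo-8 calcium fluorescence · Control set – DMSO vehicle as 0%, PEA at EC100 as 100% · Repeats – single well for each compound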
* = called active by the depositor. Only some compounds are listed: those with a hit (about 4.3% of all), similar ones and a draw of the others.

What do the screens show for `O=C(Nc1cccc(-n2cnnn2)c1)c1cc(Cl)nc(Cl)c1`?
CHO parental Ca: -6; TAAR1 antag: 30; OX1R antag-1: 1; OX1R antag-2: -12; GalR3 antag: -7; TAAR1 ag: 49*

Results for Cn1cc(CC(=O)Nc2ccc(Oc3cccnc3)cc2)c2ccccc21 ?
TAAR1 antag: 18; GalR3 antag: -6; TAAR1 ag: 0

What do the screens show for `COc1ccc(N(C)S(=O)(=O)c2cccc(C(=O)Nc3ccc4c(c3)OCCO4)c2)cc1`?
CHO parental Ca: -3; TAAR1 antag: 36; OX1R antag-1: 39; OX1R antag-2: -13; GalR3 antag: -2; TAAR1 ag: 4

How did CN(CC(=O)Nc1cccc(S(=O)(=O)N2CCCC2)c1)CC(=O)Nc1ccc(F)c(F)c1F do in these assays?
TAAR1 antag: -16; GalR3 antag: -6; TAAR1 ag: 3

What do the screens show for `O=C(O)c1ccc(Nc2cccc(F)c2)c([N+](=O)[O-])c1`?
CHO parental Ca: -5; TAAR1 antag: -15; OX1R antag-1: 26; OX1R antag-2: -4; GalR3 antag: -10; TAAR1 ag: 13

How did O=S(=O)(c1cccc(-c2csc(N/N=C/c3ccco3)n2)c1)N1CCOCC1 do in these assays?
CHO parental Ca: -1; TAAR1 antag: 60*; OX1R antag-1: 14; OX1R antag-2: -9; GalR3 antag: -7; TAAR1 ag: 12

How did CSc1cccc(NC(=O)CN(C)S(=O)(=O)c2ccccc2)c1 do in these assays?
CHO parental Ca: -14; TAAR1 antag: 9; OX1R antag-1: 50*; OX1R antag-2: 7; GalR3 antag: -3; TAAR1 ag: 2

What do the screens show for `O=C(Cn1nc(C(=O)O)c2ccccc2c1=O)Nc1cc(Cl)cc(Cl)c1`?
CHO parental Ca: -7; TAAR1 antag: 17; OX1R antag-1: 41*; OX1R antag-2: 19; GalR3 antag: -6; TAAR1 ag: 6

How did Cc1c(C(=O)Nc2ccccc2F)sc2ncn(CC(=O)N3CCCCC3)c(=O)c12 do in these assays?
CHO parental Ca: 6; TAAR1 antag: -16; OX1R antag-1: 18; OX1R antag-2: -14; GalR3 antag: 1; TAAR1 ag: 6

How did C=CCNC(=O)c1cc2c(=O)n3cc(C)ccc3nc2nc1NCC1CCCO1 (stereo not drawn) do in these assays?
CHO parental Ca: 7; OX1R antag-1: 47*; OX1R antag-2: -9

Results for Cc1cc(C)nc(N2CCC(C(=O)NCCc3ccc(F)cc3)CC2)n1 ?
CHO parental Ca: -5; TAAR1 antag: 20; OX1R antag-1: 14; OX1R antag-2: -16; GalR3 antag: -5; TAAR1 ag: 6

What do the screens show for `CCOc1cccc2sc(N(CCCN(C)C)C(=O)c3ccc(S(=O)(=O)N(C)Cc4ccccc4)cc3)nc12`?
CHO parental Ca: 5; TAAR1 antag: 54*; OX1R antag-1: 45; OX1R antag-2: -18; GalR3 antag: -3; TAAR1 ag: 35

Results for CC(OC(=O)Nc1ccccc1)C(=O)OC1CCCCC1 (stereo not drawn) ?
TAAR1 antag: -23; GalR3 antag: -8; TAAR1 ag: -1

How did O=[N+]([O-])c1ccc(NC(=S)NCCc2ccc(Cl)cc2)cc1 do in these assays?
CHO parental Ca: 69*; TAAR1 antag: 57*; OX1R antag-1: 71*; OX1R antag-2: 64*; GalR3 antag: -6; TAAR1 ag: 8

Results for O=c1ccc2c(-c3ccccc3)c3ccc(O)cc3oc-2c1 ?
CHO parental Ca: 101*; TAAR1 antag: 105*; OX1R antag-1: 19; OX1R antag-2: 107*; GalR3 antag: -3; TAAR1 ag: 673*

Results for C[C@@H]1CN([C@H](C)CO)S(=O)(=O)c2ccc(C#Cc3cccc(F)c3)cc2O[C@@H]1CN(C)C(=O)CN1CCOCC1 ?
TAAR1 antag: 36; GalR3 antag: -7; TAAR1 ag: 15

How did Cc1c(C(=O)OCC(=O)Nc2ccc(S(N)(=O)=O)cc2)oc2c1ccc1ccccc12 do in these assays?
CHO parental Ca: 41*; TAAR1 antag: 4; OX1R antag-1: 22; OX1R antag-2: 4; GalR3 antag: -1; TAAR1 ag: 2

What do the screens show for `CCCCSc1nc(C)cc(SCC(=O)N/N=C/c2cccc(OC)c2O)n1`?
CHO parental Ca: 34*; TAAR1 antag: 37; OX1R antag-1: 70; OX1R antag-2: 57*; GalR3 antag: 1; TAAR1 ag: 22

Results for CN1CCN(C(CNC(=O)C(=O)Nc2ccc3c(c2)OCO3)c2ccc(F)cc2)CC1 (stereo not drawn) ?
CHO parental Ca: -6; TAAR1 antag: -9; OX1R antag-1: 10; OX1R antag-2: -4; GalR3 antag: -6; TAAR1 ag: 2

Results for CN(C)CCCN(C(=O)COc1ccc(Cl)cc1)c1nc2cc3c(cc2s1)OCO3 ?
CHO parental Ca: -16; TAAR1 antag: -3; OX1R antag-1: 10; OX1R antag-2: -18; GalR3 antag: 1; TAAR1 ag: 31

How did CCCCN(CCCC)C(=O)C1CC=CCC1C(=O)O (stereo not drawn) do in these assays?
CHO parental Ca: -1; TAAR1 antag: 10; OX1R antag-1: 22; OX1R antag-2: 10; GalR3 antag: -7; TAAR1 ag: 9

How did CN(C)CCCNc1nc(-c2ccccc2)nc2ccccc12 do in these assays?
CHO parental Ca: -28; TAAR1 antag: -18; OX1R antag-1: 23; OX1R antag-2: -16; GalR3 antag: -2; TAAR1 ag: 4

What do the screens show for `O=C(NC1CCCCC1)C1CCCN1S(=O)(=O)c1cccc2nsnc12` (stereo not drawn)?
CHO parental Ca: 0; TAAR1 antag: 4; OX1R antag-1: 60*; OX1R antag-2: -3; GalR3 antag: -3; TAAR1 ag: 10

What do the screens show for `CC(=O)c1cccc(NC(=O)c2ccc(N(C)S(=O)(=O)c3ccc(C)cc3)cc2)c1`?
CHO parental Ca: 4; TAAR1 antag: 55*; OX1R antag-1: 18; OX1R antag-2: 9; GalR3 antag: -2; TAAR1 ag: 7

What do the screens show for `CCSc1nnc2ccc(-c3ccc(OC)c(OC)c3)nn12`?
CHO parental Ca: -8; TAAR1 antag: -25; OX1R antag-1: 39*; OX1R antag-2: -6; GalR3 antag: 1; TAAR1 ag: -1

Results for CCCN1CCCCC(NC(=O)OC(C)(C)C)C1=O (stereo not drawn) ?
TAAR1 antag: 1; GalR3 antag: 1; TAAR1 ag: 2
